Test results from ChEMBL document CHEMBL1143932, “Biochemical and biological properties of 5-bromotubercidin: differential effects on cellular DNA-directed and viral RNA-directed RNA synthesis” (Bioorg Med Chem, 2008).
Calls of active or inactive are those of the source. The calls are words filed in the database; no cut-off is given here.

What was measured:
Oryctolagus cuniculus [1] = species on record: Oryctolagus cuniculus; experiment: Activity of rabbit liver adenosine kinase relative to adenosine
In short: (§1)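 Adenosine kinase partially purified from rabbit liver. Assay in 20 mM KPO4 pH 5.8 with 0.7 mM ATP, 0.25 mM phosphoenol pyruvate, 0.5 mM MgCl2, 50 mM KCl, pyruvate kinase and 7–70 µM radioactive nucleoside substrate, at 25 °C. Reaction stopped with 0.25 M perchloric acid. Nucleotides separated by paper electrophoresis at pH 3.5 and counted by scintillation. Km, Ki and relative Vmax (adenosine = 100) derived.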

Oryctolagus cuniculus [2] = species on record: Oryctolagus cuniculus; experiment: Activity of rabbit liver adenosine kinase; in short: as §1
L2 = experiment: Growth inhibition of mouse L2 cells at 15 uM

| Compound | Activity (Oryctolagus cuniculus [1]) | Km (Oryctolagus cuniculus [2]) [µM] | Vmax (Oryctolagus cuniculus [2]) [µM/min] | Activity (L2) |
| --- | --- | --- | --- | --- |
| Nc1ncnc2c1ccn2[C@@H]1O[C@H](CO)[C@@H](O)[C@H]1O | 114 | 9.5 | 3.57 | Active |
| Nc1ncnc2c1ncn2[C@@H]1O[C@H](CO)[C@@H](O)[C@H]1O | – | 5.5 | 3.13 | – |
